From article PMC8434889 (Bioorganic Chemistry, 2021)

What was measured:
IFN-γ = assay: Con A-induced cytokine production in splenocytes, IFN-γ; assay type: cell-based; conditions: Mus musculus, Splenocyte, 48 h, read-out: IC50 IFN-γ
IL-6 [1] = assay: Con A-induced cytokine production in splenocytes, IL-6; assay type: cell-based; conditions: Mus musculus, Splenocyte, 48 h, read-out: IC50 IL-6
in vitro = conditions: human
IL-1β [2] = assay: LPS-induced cytokine production in splenocytes, IL-1β; assay type: cell-based; conditions: Mus musculus, Splenocyte, 48 h, read-out: IC50 IL-1β
[3] = tested on: LPS-induced B cell proliferation of murine splenocytes; assay: LPS-induced B-cell proliferation; assay type: cell-based, mouse; conditions: 48 h; for IC50: Mus musculus, B-cell, read-out: LPS-induced B-cell proliferation IC50
Procedure, shortened: (§1)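 Splenocytes from 6–8-week-old female BALB/c mice, with erythrocytes lysed in NH4Cl/Tris buffer (pH 7.2), in RPMI 1640 with 10% FBS and penicillin/streptomycin. Cells at 5 × 10^5 in triplicate for 48 h with or without test compound (DMSO stock diluted in medium). Stimulation: ConA 1 μg/mL for T cells or LPS 10 μg/mL for B cells. [3H]thymidine 0.5 μCi/well pulse for 8 h, filter harvest, scintillation counting. IC50 from log(inhibitor)–normalized response nonlinear fit.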

IL-17 = assay: Con A-induced cytokine production in splenocytes, IL-17; assay type: cell-based; conditions: Mus musculus, Splenocyte, 48 h, read-out: IC50 IL-17
[4] = Cytotoxicity in RAW264.7 cell; assay type: cell-based; conditions: mouse, RAW264.7 macrophage cells
Procedure, shortened: (§2)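 MTT assay after 48 h culture in triplicate with or without test compound. Cells: 8 × 10^5 BALB/c splenocytes or 1 × 10^5 RAW264.7 cells. MTT reagent (5 mg/mL) added 4 h before end of culture; formazan dissolved in DMSO; absorbance at 570 nm. CC50 from log(inhibitor)–normalized response nonlinear fit.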

Splenocytes cytotoxicity = assay type: cell-based; conditions: female, BALB/c, mouse, murine splenocytes
Procedure, shortened: as §2

[5] = tested on: Con A-induced T cell proliferation of murine splenocytes; assay: Con A-induced T-cell proliferation; assay type: cell-based, mouse; conditions: 48 h; for IC50: Mus musculus, T-cell, read-out: Con A-induced T-cell proliferation IC50
Procedure, shortened: as §1

TNF-α = assay: LPS-induced cytokine production in RAW264.7 cell, TNF-α; assay type: cell-based; conditions: Mus musculus, RAW264.7, 48 h, read-out: TNF-α IC50
Procedure, shortened: (§3)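 Murine RAW264.7 macrophages grown in DMEM with 10% FBS, 2 mM L-glutamine and penicillin/streptomycin at 37 °C, 5% CO2. Cells at 1 × 10^5 in triplicate with or without test compound, then LPS 10 μg/mL for 48 h. Supernatant IL-1β, IL-6 and TNF-α by ELISA. IC50 from log(inhibitor)–normalized response nonlinear fit.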

IL-6 [6] = assay: LPS-induced cytokine production in RAW264.7 cell, IL-6; assay type: cell-based; conditions: Mus musculus, RAW264.7, 48 h, read-out: IL-6 IC50
Procedure, shortened: as §3

IL-6 [7] = assay: LPS-induced cytokine production in splenocytes, IL-6; assay type: cell-based; conditions: Mus musculus, Splenocyte, 48 h, read-out: IC50 IL-6
IL-1β [8] = assay: LPS-induced cytokine production in RAW264.7 cell, IL-1β; assay type: cell-based; conditions: Mus musculus, RAW264.7, 48 h, read-out: IL-1β IC50
Procedure, shortened: as §3

[9] = target: SARS-Cov2 spike glycoprotein (Severe acute respiratory syndrome coronavirus 2, UniProt P0DTC2); assay: cell-based; assay type: cell-based, SARS-CoV-2
Huh7 cell = conditions: read-out: Huh7 cell CC50; MTT, 2 days

## CCN(CC)CCCC(C)Nc1ccnc2cc(Cl)ccc12 (centres unmarked) [Compound 1, chloroquine, reference compound]
IFN-γ
  IC50: 0.65 ± 0.31 µM
IL-6 [1]
  IC50: 7.2 ± 1.49 µM
In vitro
  CC50: 26.4 µM
IL-1β [2]
  IC50: 0.48 ± 0.34 µM
[3]
  IC50: 14.6 ± 0.56 µM
IL-17
  IC50: 0.65 ± 0.28 µM
[4]
  CC50 at 48 h: 21.9 ± 3.59 µM
Splenocytes cytotoxicity
  CC50 at 48 h: 25.5 ± 2.47 µM
[5]
  IC50: 15.27 ± 0.13 µM
TNF-α
  IC50: 35 ± 18.7 µM
IL-6 [6]
  IC50: 14.6 ± 1.27 µM
IL-6 [7]
  IC50: 0.81 ± 0.78 µM
IL-1β [8]
  IC50: 2.72 ± 0.75 µM

## CCN(CCO)CCCC(C)Nc1ccnc2cc(Cl)ccc12 (centres unmarked) [Compound 2, hydroxychloroquine, reference compound]
IFN-γ
  IC50: 0.44 ± 0.01 µM
IL-6 [1]
  IC50: 5.78 ± 2.39 µM
In vitro
  CC50: > 80 µM
IL-1β [2]
  IC50: 1.49 ± 0.32 µM
[3]
  IC50: 14.2 ± 0.21 µM
IL-17
  IC50: 0.62 ± 0.23 µM
[4]
  CC50 at 48 h: 25.3 ± 4.38 µM
Splenocytes cytotoxicity
  CC50 at 48 h: 26.8 ± 2.81 µM
[5]
  IC50: 18.2 ± 1.45 µM
TNF-α
  IC50: 10 ± 2.97 µM
IL-6 [6]
  IC50: 16.5 ± 0.55 µM
[9]
  2019nCoV-S-HIV EC50: ineffective
  EC50: > 80 µM
IL-6 [7]
  IC50: 0.86 ± 0.57 µM
IL-1β [8]
  IC50: 3.51 ± 0.15 µM

## CCN(CCCC(C)Nc1ccnc2cc(Cl)ccc12)CCNC1CNC1 (centres unmarked) [Compound 5, N^1-(2-(Azetidin-3-ylamino)ethyl)-N^4-(7-chloroquinolin-4-yl)-N^1-ethylpentane-1,4-diamine]
In vitro
  CC50: > 80 µM
[3]
  IC50: > 250 µM
[3]; murine splenocytes, LPS 10 μg/mL
  LPS-induced B-cell proliferation IC50: lost activity completely
Splenocytes cytotoxicity
  CC50 at 48 h: > 250 µM
[5]
  IC50: > 250 µM
[5]; murine splenocytes, Con A 1 μg/mL
  Con A-induced T-cell proliferation IC50: lost activity completely
[9]
  EC50: > 80 µM

## CCN(CCCC(C)Nc1ccnc2cc(Cl)ccc12)CCNC12CC(N)(C1)C2 (centres unmarked) [Compound 6, N^1-(2-((4-((7-Chloroquinolin-4-yl)amino)pentyl)(ethyl)amino)ethyl)bicyclo[1.1.1]pentane-1,3-diamine]
In vitro
  CC50: 24.9 µM
[3]
  IC50: 15.2 ± 0.46 µM
Splenocytes cytotoxicity
  CC50 at 48 h: 32.4 ± 6.22 µM
[5]
  IC50: 16.7 ± 0.34 µM
[9]
  EC50: 40.5 µM

## CCN(CCCC(C)Nc1ccnc2cc(Cl)ccc12)CCNC(=O)C(F)(F)C1CCNCC1 (centres unmarked) [Compound 8, N-(2-((4-((7-Chloroquinolin-4-yl)amino)pentyl)(ethyl)amino)ethyl)-2,2-difluoro-2-(piperidin-4-yl)acetamide]
In vitro
  CC50: 27.3 µM
[3]
  IC50: 28.3 ± 6.13 µM
Splenocytes cytotoxicity
  CC50 at 48 h: 71.6 ± 3.47 µM
[5]
  IC50: 45.4 ± 1.43 µM
[9]
  EC50: 31.6 µM

## CCN(CCCC(C)Nc1ccnc2cc(Cl)ccc12)CCNC(=O)C(F)(F)C1CCN(CC(O)C(F)(F)F)CC1 (centres unmarked) [Compound 9, N-(2-((4-((7-Chloroquinolin-4-yl)amino)pentyl)(ethyl)amino)ethyl)-2,2-difluoro-2-(1-(3,3,3-trifluoro-2-hydroxypropyl)piperidin-4-yl)acetamide]
Huh7 cell
  CC50: 16.7 µM
IFN-γ
  IC50: 1.23 ± 0.23 µM
IL-6 [1]
  IC50: 0.16 ± 0.08 µM
IL-1β [2]
  IC50: 0.21 ± 0.08 µM
[3]
  IC50: 1.07 ± 0.23 µM
IL-17
  IC50: 1.04 ± 0.2 µM
[4]
  CC50 at 48 h: 48.64 ± 0.18 µM
Splenocytes cytotoxicity
  CC50 at 48 h: 5.71 ± 1.04 µM
[5]
  IC50: 2.85 ± 0.49 µM
TNF-α
  IC50: 15.9 ± 0.45 µM
IL-6 [6]
  IC50: 1.61 ± 0.25 µM
[9]
  EC50: 32.8 µM
IL-6 [7]
  IC50: 0.01 ± 0.01 µM
IL-1β [8]
  IC50: 0.72 ± 0.17 µM

## CCN(CCCC(C)Nc1ccnc2cc(Cl)ccc12)CCNC(=O)C(F)(F)C1CCN(CCOCCOC)CC1 (centres unmarked) [Compound 10, N-(2-((4-((7-Chloroquinolin-4-yl)amino)pentyl)(ethyl)amino)ethyl)-2,2-difluoro-2-(1-(2-(2-methoxyethoxy)ethyl)piperidin-4-yl)acetamide]
Huh7 cell
  CC50: 5.75 µM
IFN-γ
  IC50: 0.61 ± 0.34 µM
IL-6 [1]
  IC50: 2.7 ± 1.16 µM
IL-1β [2]
  IC50: 0.003 ± 0.002 µM
[3]
  IC50: 1.42 ± 0.15 µM
IL-17
  IC50: 0.25 ± 0.03 µM
[4]
  CC50 at 48 h: 125 ± 45.7 µM
Splenocytes cytotoxicity
  CC50 at 48 h: 8.1 ± 0.77 µM
[5]
  IC50: 4.27 ± 0.33 µM
TNF-α
  IC50: 24.4 ± 6.05 µM
IL-6 [6]
  IC50: 2.52 ± 0.36 µM
[9]
  EC50: 5.53 µM
IL-6 [7]
  IC50: 1.48 ± 0.81 µM
IL-1β [8]
  IC50: 1.81 ± 0.83 µM

## CCN(CCCC(C)Nc1ccnc2cc(Cl)ccc12)CCNC(=O)C(F)(F)C1CCN(C(=O)C2OC(OC)C3OC(C)(C)OC23)CC1 (centres unmarked) [Compound 11, N-(2-((4-((7-Chloroquinolin-4-yl)amino)pentyl)(ethyl)amino)ethyl)-2,2-difluoro-2-(1-(6-methoxy-2,2-dimethyltetrahydrofuro[3,4-d][1,3]dioxole-4-carbonyl)piperidin-4-yl)acetamide]
Huh7 cell
  CC50: 16.9 µM
IFN-γ
  IC50: 0.35 ± 0.18 µM
IL-6 [1]
  IC50: 0.45 ± 0.18 µM
IL-1β [2]
  IC50: 0.04 ± 0.03 µM
[3]
  IC50: 2.99 ± 0.73 µM
IL-17
  IC50: 0.17 ± 0.06 µM
[4]
  CC50 at 48 h: 47.71 ± 0.15 µM
Splenocytes cytotoxicity
  CC50 at 48 h: 11.24 ± 0.08 µM
[5]
  IC50: 2.49 ± 0.11 µM
TNF-α
  IC50: 4.41 ± 1.66 µM
IL-6 [6]
  IC50: 1.87 ± 0.44 µM
[9]
  EC50: 25.2 µM
IL-6 [7]
  IC50: 0.17 ± 0.11 µM
IL-1β [8]
  IC50: 1.19 ± 0.41 µM

## CCN(CCCC(C)Nc1ccnc2cc(Cl)ccc12)CCNC(=O)CCOCCOCCOCCOCCOCC(=O)Nc1ccc2c(c1)OC(F)(F)O2 (centres unmarked) [Compound 15, N^18-(2-((4-((7-Chloroquinolin-4-yl)amino)pentyl)(ethyl)amino)ethyl)-N1-(2,2-difluorobenzo[d][1,3]dioxol-5-yl)-3,6,9,12,15-pentaoxaoctadecanediamide]
IFN-γ
  IC50: 1.67 ± 0.44 µM
IL-6 [1]
  IC50: 0.47 ± 0.16 µM
In vitro
  CC50: 21.7 µM
IL-1β [2]
  IC50: 3.34 ± 0.62 µM
[3]
  IC50: 1.44 ± 0.56 µM
IL-17
  IC50: 1.76 ± 0.72 µM
Splenocytes cytotoxicity
  CC50 at 48 h: 6.07 ± 0.4 µM
[5]
  IC50: 1.32 ± 0.06 µM
TNF-α
  IC50: 10.7 ± 3.99 µM
IL-6 [6]
  IC50: 9.63 ± 3.75 µM
[9]
  2019nCoV-S-HIV EC50: marginal potency
  EC50: 20.4 µM
IL-6 [7]
  IC50: 1.51 ± 0.53 µM
IL-1β [8]
  IC50: 3.84 ± 1.25 µM
